The values that follow come from ChEMBL document CHEMBL4396917, “Synthesis and biological evaluation of novel benzylidene-succinimide derivatives as noncytotoxic antiangiogenic inhibitors with anticolorectal cancer activity in vivo” (Eur J Med Chem, 2019).

Activity calls are given as the source filed them. The rule behind the calls is not given here.

Data set [1] has as its system HUVEC. Kind of data set: Antiangiogenic activity against HUVEC assessed as inhibition of cell proliferation measured […] by MTT assay. The class given is functional, cell-based. Particulars: Homo sapiens. (Tetrazolium assays rely on reduction of a dye to a coloured formazan, in cell work by metabolically active cells.)
Data set [2] concerns HUVEC. Kind of data set: Antiangiogenic activity in HUVEC assessed as inhibition of VEGF-induced capillary like tube formation preincubated with VEGF for 20 mins followed by compound addition measured after 6 hrs by matrigel based tube formation assay. The data set is classed as functional, cell-based. The following applies: Homo sapiens. Summed up: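 Matrigel (100 μL) set 1 h at 37°C; 2×10⁴ HUVECs in M200 with 10% FBS added per well plus 10 ng/mL VEGF; compound added after 20 min; incubated 6 h at 37°C, then capillary-like structures photographed.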

The test system of data set [3] is HUVEC. Kind of data set: Induction of apoptosis in VEGF-stimulated HUVEC assessed as necrotic cells at 1 uM after 24 hrs by Annexin V-FITC/propidium iodide staining based flow cytometric analysis (reference value: 12.1%). Particulars: human. The data set is classed as cell-based. Summed up:
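HUVECs plated at 5×10^5 per well and treated 24 h with 1, 5, 10 or 20 μM. Detached and adherent cells were pooled, washed in ice-cold PBS and resuspended in fresh medium. 1×10^5 cells were stained with annexin-V-FITC in annexin-V buffer for 20 min in the dark, then PI (50 μg/mL) was added. Read-out by flow cytometry.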
A general note: Flow cytometry measures light scatter and fluorescence of single cells or particles in a stream.

The subject of data set [4] is HT-29. Kind of data set: Induction of apoptosis in human HT-29 cells assessed as early apoptotic cells at 5 uM after 48 hrs by Annexin V-FITC/propidium iodide staining based flow cytometric analysis (reference value: 5.3%). The class given is cell-based. The following applies: ht-29, 48 h.
Data set [5] is described as follows: Toxicity in mouse xenografted with human HT-29 cells assessed as body weight at 20 to 60 mg/kg, po administered every other day for 3 weeks. The data set is classed as organism-based. Particulars: in vivo, 504 h. In short, it runs like this: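 HT29 cells implanted subcutaneously in the right flank of nude mice. At about 100 mm³, mice were randomized to vehicle (0.9% NaCl) or oral compound at 20, 40 and 60 mg/kg, with sunitinib at 40 mg/kg as reference. Body weight and tumor size recorded every other day.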
On the technique in general: Xenograft models place foreign cells or tissue in a host animal.

For data set [6], the system named is HT-29. Kind of data set: Antitumor activity against human HT-29 cells xenografted in mouse assessed as large areas of late apoptotic and necrotic cells in tumor at 20 to 60 mg/kg, po administered every other day for 3 weeks and measured at 20 days post treatment by H and E staining based assay. The class given is functional, organism-based.

With `COc1ccc(NC(=O)c2cccc(/C=C3\CC(=O)N(c4ccc(C)cc4)C3=O)c2)cc1`, the inhibition entry in the data set on HUVEC [1] and in the data set on HUVEC [2] was “Dose-dependent effect” in each case. For the same compound, the IC50 – broadly, the concentration needed to halve the response being measured – in the data set on HUVEC [1] (0.5 h) came to 26.6 µM. Further, the figures for the Activity (in the data set with HUVEC [3]; in the data set on HT-29 [4]; in data set [5]) were 6.2%, 9.7% and “Non-Toxic”, respectively. Besides, the result with HT-29 [6] was Active.
